The values that follow come from ChEMBL document CHEMBL1158610, “5-arylamino-1,2,4-triazin-6(1H)-one CRF1 receptor antagonists” (Bioorg Med Chem Lett, 2010).

Data set [1] deals with T1, Corticotropin-releasing factor receptor 1 (Rattus norvegicus, UniProt P35353).
T1 sequence (P35353 whole entry): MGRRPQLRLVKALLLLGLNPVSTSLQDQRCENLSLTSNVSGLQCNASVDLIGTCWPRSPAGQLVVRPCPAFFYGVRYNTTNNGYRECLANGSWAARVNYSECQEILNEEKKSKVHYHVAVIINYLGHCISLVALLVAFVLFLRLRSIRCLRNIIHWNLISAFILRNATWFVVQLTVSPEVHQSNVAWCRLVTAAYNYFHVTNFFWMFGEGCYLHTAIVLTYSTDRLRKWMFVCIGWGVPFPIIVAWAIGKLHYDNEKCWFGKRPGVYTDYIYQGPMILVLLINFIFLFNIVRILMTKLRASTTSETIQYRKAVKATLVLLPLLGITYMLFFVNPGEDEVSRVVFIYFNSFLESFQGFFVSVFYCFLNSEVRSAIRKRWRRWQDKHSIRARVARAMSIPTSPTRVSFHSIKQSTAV
Put plainly: Displacement of [125I]Tyr-ovine CRF from rat CRF1 receptor. In short, it runs like this:
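Rat frontal cortex homogenate; inhibition of specific [¹²⁵I]Tyr-ovine-CRF binding measured across a titration of test compound to give IC50. Values are means of three experiments, with standard deviation.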
(Displacement assays read how much labelled ligand stays bound in the presence of the test substance.)

Data set [2] has as its system Liver microsomes. Briefly: Metabolic stability in human liver microsome assessed as compound remaining. It is filed as ADME.
In data set [3] the test system is Liver microsomes. Put plainly: Metabolic stability in rat liver microsome assessed as compound remaining. It is filed as ADME. A general note: Liver microsomes are a subcellular fraction often used to study metabolism.
The target of data set [4] is T2, Corticotropin-releasing factor receptor 1 (Rattus norvegicus) (UniProt P35353).
T2 sequence (whole entry): T1 sequence (P35353 whole entry)
Briefly: Displacement of [125]sauvagin from CRF1 receptor in rat parietal cortex.

Usually IC50 stands for the concentration needed to halve the response being measured. Read a low IC50 as inhibition by little substance.

As to `Cc1nc(Nc2cc(C)c(C#N)cc2C)c(=O)n(C(C)C2CC2)n1` (configuration not stated), in data set [1], the IC50 came to 60 nM.

`COC[C@@H](C1CC1)n1nc(C)nc(Nc2c(Cl)cc(OC(F)F)cc2Cl)c1=O` yielded an IC50 in data set [1] of 23 nM.

In data set [1], `COC[C@H](C1CC1)n1nc(C)nc(Nc2c(Cl)cc(OC(F)F)cc2Cl)c1=O` registered an IC50 of 4.4 nM.

In turn, `CCC(C1CC1)n1nc(C)nc(Nc2cc(C)c(OC)nc2C(F)(F)F)c1=O` (configuration not stated) registered an IC50 in data set [1] of 2.7 nM.

In data set [1], `Cc1nc(Nc2c(Cl)cc(C#N)c(Cl)c2Cl)c(=O)n(C(C)C2CC2)n1` (configuration not stated) had an IC50 of 10 nM.

As to `CCOc1ccc(Nc2nc(C)nn(C(CC)C3CC3)c2=O)c(C(F)(F)F)n1` (configuration not stated), the IC50 in data set [1] came to 3.6 nM.

With `COc1cc(Cl)c(Nc2nc(C)nn([C@H](C)C3CC3)c2=O)c(Cl)c1`, in data set [1], the IC50 is 8.3 nM.

Regarding `Cc1nc(Nc2cc(Cl)c(C#N)cc2Cl)c(=O)n(C(C)C2CC2)n1` (configuration not stated), in data set [1], the IC50 was 270 nM.

`Cc1nc(Nc2c(Cl)cc(OC(F)F)cc2Cl)c(=O)n([C@@H](C)C2CC2)n1` showed a half-maximal inhibitory concentration (IC50) in data set [1] of 7.2 nM.

In the case of `COCC(C1CC1)n1nc(C)nc(Nc2cc(C)c(OC)nc2C)c1=O` (configuration not stated), the IC50 in data set [1] is 20 nM.

Take `Cc1nc(Nc2cc(C(F)(F)F)c(C#N)cc2Cl)c(=O)n(C(C)C2CC2)n1` (configuration not stated): the IC50 in data set [1] was found to be 3300 nM.

The molecule `COc1cc(C)c(Nc2nc(C)nn(C(C)C3CC3)c2=O)c(C)c1` (configuration not stated) displayed an IC50 in data set [1] of 68 nM.

The molecule `COC[C@H](C1CC1)n1nc(C)nc(Nc2ccc(OC)nc2C(F)(F)F)c1=O` showed a half-inhibitory concentration (IC50) in data set [1] of 15 nM.

On to `Cc1nc(Nc2c(Cl)cc(OC(F)F)cc2Cl)c(=O)n([C@H](C)C2CC2)n1`, for which the IC50 in data set [1] is 13 nM.

In turn, `COC[C@@H](C1CC1)n1nc(C)nc(Nc2c(Cl)cc(OC)cc2Cl)c1=O` displayed a half-inhibitory concentration (IC50) in data set [1] of 69 nM.

`COC[C@H](C1CC1)n1nc(C)nc(Nc2c(Cl)cc(OC)cc2Cl)c1=O` gave an IC50 in data set [1] of 7.2 nM.

In turn, `CCC(C1CC1)n1nc(C)nc(Nc2c(Cl)cc(OC(F)F)cc2Cl)c1=O` (configuration not stated) displayed an IC50 in data set [1] of 2.1 nM.

Molecule `Cc1cc(C)c(Nc2nc(C)nn(C(C)C3CC3)c2=O)c(C)c1` (configuration not stated) came in with a half-maximal inhibitory concentration (IC50) in data set [1] of 19 nM.

Molecule `COc1cc(Cl)c(Nc2nc(C)nn(C(C)C3CC3)c2=O)c(Cl)c1` (configuration not stated) yielded an IC50 in data set [1] of 15 nM.

The molecule `Cc1nc(Nc2c(Cl)cc(C(F)(F)F)nc2Cl)c(=O)n(C(C)C2CC2)n1` (configuration not stated) gave an IC50 in data set [1] of 260 nM.

Consider `COc1nc(C)c(Nc2nc(C)nn(C(C)C3CC3)c2=O)cc1C` (configuration not stated), for which, in data set [1], the IC50 was 26 nM.

`COCC(C1CC1)n1nc(C)nc(Nc2c(Cl)cc(C(F)(F)F)cc2Cl)c1=O` (configuration not stated) came in with an IC50 in data set [1] of 11 nM.

In data set [1], `CCOc1ccc(Nc2nc(C)nn([C@@H](COC)C3CC3)c2=O)c(C(F)(F)F)n1` returned an IC50 of 2.4 nM.

`COc1cc(Cl)c(Nc2nc(C)nn([C@@H](C)C3CC3)c2=O)c(Cl)c1`: the half-maximal inhibitory concentration (IC50) in data set [1] was 7.5 nM.

Molecule `Cc1nc(Nc2c(Cl)cc(OC(F)(F)F)cc2Cl)c(=O)n(C(C)C2CC2)n1` (configuration not stated) came in with an IC50 in data set [1] of 39 nM.

For the molecule `COCC(C1CC1)n1nc(C)nc(Nc2ccc(OC)nc2C(F)(F)F)c1=O` (configuration not stated), the IC50 in data set [1] was 3.7 nM.

Consider `COc1ccc(Nc2nc(C)nn([C@H](C)C3CC3)c2=O)c(C(F)(F)F)n1`, for which the Stability in the data set on Liver microsomes [2] was determined as 85%; in the data set on Liver microsomes [3], 37%. In data set [1], this molecule showed an IC50 of 3.5 nM.

Take `CCOc1ccc(Nc2nc(C)nn(C(COC)C3CC3)c2=O)c(C(F)(F)F)n1` (configuration not stated): in data set [4], the Activity was 46%. Moreover, in data set [1], the half-inhibitory concentration (IC50) worked out at 3 nM.

Molecule `CCC(C1CC1)n1nc(C)nc(Nc2cc(C)c(OC)cc2C)c1=O` (configuration not stated) returned an Activity in data set [4] of 64%. In data set [1], this molecule had an IC50 of 0.89 nM.

`CCC(C1CC1)n1nc(C)nc(Nc2cc(OC)c(C#N)cc2C)c1=O` (configuration not stated): the IC50 in data set [1] stood at 13 nM.

For `Cc1nc(Nc2c(Cl)cc(C(F)(F)F)cc2Cl)c(=O)n(C(C)C2CC2)n1` (configuration not stated), the IC50 in data set [1] came to 14 nM.

In the case of `COCC(C1CC1)n1nc(C)nc(Nc2c(Cl)cc(OC)cc2Cl)c1=O` (configuration not stated), the half-inhibitory concentration (IC50) in data set [1] was found to be 6.3 nM.

For the molecule `COC[C@@H](C1CC1)n1nc(C)nc(Nc2cc(C)c(OC(F)F)nc2C)c1=O`, in data set [1], the half-maximal inhibitory concentration (IC50) amounted to 1.1 nM.

Take `COc1ccc(Nc2nc(C)nn(C(C)C3CC3)c2=O)c(C(F)(F)F)n1` (configuration not stated): in data set [1], the IC50 was 6.7 nM.

The molecule `CCC(C1CC1)n1nc(C)nc(Nc2c(Cl)cc(C(F)(F)F)cc2Cl)c1=O` (configuration not stated) displayed an IC50 in data set [1] of 6.3 nM.

`Cc1nc(Nc2c(C)cc(Cl)cc2Cl)c(=O)n(C(C)C2CC2)n1` (configuration not stated) gave an IC50 in data set [1] of 33 nM.

Turning to `CCC(C1CC1)n1nc(C)nc(Nc2ccc(OC)nc2C(F)(F)F)c1=O` (configuration not stated), the IC50 in data set [1] was 3.7 nM.

Regarding `Cc1nc(Nc2c(Cl)cc(OC(F)F)cc2Cl)c(=O)n(C(C)C2CC2)n1` (configuration not stated), in data set [1], the IC50 was determined as 9.9 nM.

Consider `COc1nc(C)c(Nc2nc(C)nn(C(C)C3CC3)c2=O)c(OC)n1` (configuration not stated), for which, in data set [1], the IC50 turned out to be 1100 nM.

On to `CCC(C1CC1)n1nc(C)nc(Nc2cc(C)c(OC)nc2C)c1=O` (configuration not stated), for which the IC50 in data set [1] came out at 6.5 nM.

In the case of `CCOc1ccc(Nc2nc(C)nn([C@H](C)C3CC3)c2=O)c(C(F)(F)F)n1`, the IC50 in data set [1] was 8.6 nM.

`Cc1cn([C@H](C)C2CC2)c(=O)c(Nc2c(Cl)cc(OC(F)F)cc2Cl)n1`: the Stability with Liver microsomes [2] is 71%; with Liver microsomes [3], 12%.

In data set [1], `COc1cc(Nc2nc(C)nn(C(C)C3CC3)c2=O)c(C)cc1C#N` (configuration not stated) showed an IC50 of 94 nM.

In turn, `COC[C@H](C1CC1)n1nc(C)nc(Nc2cc(C)c(OC(F)F)nc2C)c1=O` registered an IC50 in data set [1] of 6.5 nM.

Consider `COc1cc(C)c(Nc2nc(C)nn(C(C)C3CC3)c2=O)cc1C` (configuration not stated), for which the IC50 in data set [1] is 5 nM.

`CCOc1ccc(Nc2nc(C)nn([C@H](COC)C3CC3)c2=O)c(C(F)(F)F)n1` came in with an IC50 in data set [1] of 27 nM.

In turn, `CCOc1cc(C)c(Nc2nc(C)nn(C(C)C3CC3)c2=O)cc1C` (configuration not stated) returned a 50% inhibitory concentration (IC50) in data set [1] of 28 nM.

`COc1ccc(Nc2nc(C)nn([C@@H](C)C3CC3)c2=O)c(C(F)(F)F)n1` yielded an IC50 in data set [1] of 12 nM.

Turning to `COCC(C1CC1)n1nc(C)nc(Nc2cc(C)c(OC(F)F)nc2C)c1=O` (configuration not stated), the half-inhibitory concentration (IC50) in data set [1] is 1.1 nM.

Take `COCC(C1CC1)n1nc(C)nc(Nc2c(C)cc(OC)cc2C)c1=O` (configuration not stated): the IC50 in data set [1] amounted to 51 nM.

`CCOc1ccc(Nc2nc(C)nn(C(C)C3CC3)c2=O)c(C(F)(F)F)n1` (configuration not stated) came in with an IC50 in data set [1] of 12 nM.

In turn, `CCC(C1CC1)n1nc(C)nc(Nc2cc(C)c(C#N)cc2C)c1=O` (configuration not stated) came in with an IC50 in data set [1] of 9.3 nM.

Regarding `COCC(C1CC1)n1nc(C)nc(Nc2c(Cl)cc(OC(F)F)cc2Cl)c1=O` (configuration not stated), the IC50 in data set [1] turned out to be 6.3 nM.

In the case of `Cc1nc(Nc2c(Cl)cc(S(C)(=O)=O)cc2Cl)c(=O)n(C(C)C2CC2)n1` (configuration not stated), the IC50 in data set [1] was determined as 20 nM.

For `COC[C@@H](C1CC1)n1nc(C)nc(Nc2ccc(OC)nc2C(F)(F)F)c1=O`, the IC50 in data set [1] amounted to 2.3 nM.

Turning to `CCOc1ccc(Nc2nc(C)nn([C@@H](C)C3CC3)c2=O)c(C(F)(F)F)n1`, the IC50 in data set [1] was 23 nM.

The molecule `COCC(C1CC1)n1nc(C)nc(Nc2c(Cl)cc(OC(F)(F)F)cc2Cl)c1=O` (configuration not stated) had an IC50 in data set [1] of 11 nM.
